Results published in publication PMC12236005 (Journal of Nanobiotechnology, 2025).

Tests used:
H2O2 treated H9c2 cells [1] = assay: Intracellular ROS, DHE probe; assay type: cell-based; details: DHE staining, 4 h treatment, n = 5
Outline: (§1)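 H9c2 cells cultured 24 h, then exposed to test compound for 4 h. Stained with a fluorescent probe: DHE for ROS, O38 for NO. Fluorescence microscopy, with mean fluorescence intensity taken per image. n = 5.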

H2O2-treated H9c2 cells = assay: Mitochondria-related cell injury probes; assay type: cell-based; details: 6 h treatment, n = 5; for mitochondrial membrane potential: JC-10 probe
Outline: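 H9c2 cells were seeded and grown 24 h, then treated for 6 h and stained with JC-10. Fluorescence images were taken, and membrane potential was expressed as the ratio of red to green fluorescence intensity. n = 5.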

H2O2 treated H9c2 cells [2] = assay: Intracellular ONOO-/RNS, O58 probe; assay type: cell-based; details: 4 h treatment, n = 5
Outline: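 H9c2 cells (high-glucose DMEM, 10% FBS) were seeded and grown 24 h, then treated 4 h. Cells were stained with BBoxiProbe O58 for ONOO−, imaged by fluorescence microscopy, and mean fluorescence intensity was quantified. n = 5.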

H9c2 cells [3] = assay: Mitochondria TEM and cellular ATP; assay type: cell-based
H9c2 cells [4] = assay: Western blotting of oxidative stress, inflammation and apoptosis proteins; assay type: cell-based; details: H2O2 treated H9c2 cells, n = 3
Outline: (§2)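 Lysates from HUVECs or H9c2 cells were protein-quantified by BCA. Equal amounts were run on SDS-PAGE and transferred to PVDF. Membranes were blocked with 5% non-fat milk and probed with primary and secondary antibodies. Bands were detected by ECL chemiluminescence and quantified by densitometry. n = 3.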

DPPH assay = details: PDCs 0-200 µM, DPPH 500 µM, 30 min in darkness, absorbance 517 nm; n = 3
Outline: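 DPPH solution (500 µM before mixing) was combined with PDC solutions at 0, 5, 10, 25, 50, 100 and 200 µM and kept 30 min in darkness. Absorbance was read at 517 nm and scavenged DPPH calculated. Mean ± SEM, n = 3.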

cells = assay: NO release from culture medium of cells, Griess assay; assay type: cell-based; details: PDCs 10 µM
Outline: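 PDCs (10 µM) were incubated with cells pretreated with PBS or H2O2 for 24 h. NO in the culture medium was measured by Griess assay at 0 h and 24 h.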

[5] = In vivo distribution of Cy5.5-labeled PDCs; design: species or system mice
Outline: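 Male C57BL/6 mice (10-week-old), sham or MI, received Cy5.5-labelled PDCs by tail-vein injection. A scrambled-peptide (non-targeting) conjugate served as control, and dye-labelled conjugates were normalised to equal fluorescence by UV-Vis. At 2 h and 6 h mice were euthanised. Hearts, lungs, livers, spleens and kidneys were imaged ex vivo and average radiance quantified.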

H9c2 cells [6] = assay: Cell protection under H2O2, CCK-8; assay type: cell-based; details: 10 µM equivalent of PBA or/and ISN, 500 µM H2O2, 24 h, n = 5
Outline: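 H9c2 cells (high-glucose DMEM, 10% FBS) seeded at 5 × 10^3/well and grown 24 h. Medium then replaced with treatments at 10 µM PBA and/or ISN equivalent, followed by 500 µM H2O2, with PBS as control. After 24 h, cells were given fresh medium containing 10% CCK-8 for 4 h. Supernatant absorbance was read at 450 nm to calculate viability.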

HUVECs [7] = assay: Western blotting of VEGF, p-eNOS, eNOS; assay type: cell-based, human; details: H2O2 treated HUVECs, immunoblot; n = 3
Outline: as §2

H9c2 cells [8] = assay: Apoptosis by flow cytometry, Annexin V-PI staining; assay type: cell-based; details: H9c2 + H2O2, 24 h treatment, n = 3
H2O2 treated H9c2 cells [9] = assay: Intracellular NO, O38 probe; assay type: cell-based; details: 4 h treatment, n = 5
Outline: as §1

HUVECs [10] = assay: HUVEC survival under oxidative stress; assay type: cell-based, human; details: H2O2, calcein-AM/PI staining and CCK-8 assay; n = 5
Outline: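 CCK-8: 5 × 10^3 cells/well plated 24 h, then medium with test compound (10 µM equivalent of PBA and/or ISN) and 500 µM H2O2 (PBS control). After 24 h, 10% CCK-8 for 4 h, absorbance at 450 nm. Live/dead: 1 × 10^5 cells/well plated 24 h, treated 24 h, calcein AM/PI stain 30 min, fluorescence imaging, dead/live ratio quantified. n = 5.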

[11] = DLS and TEM of self-assembled nanoaggregates; assay type: physicochemical; details: self-assembly in aqueous solution; TEM images and DLS
ABTS assay = details: test kit; n = 3
HUVECs [12] = assay: HUVEC tube formation assay; assay type: cell-based, human; details: H2O2-treated HUVECs on Matrigel, 6 h; n = 5
Outline: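 HUVECs (2.5 × 10^4 per well) seeded on Matrigel-coated wells with test compound and incubated 6 h. Bright-field images from five random fields scored for tube length, branching length and junction number. n = 5.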

MI mice = assay type: in vivo, C57BL/6 mice
HUVECs [13] = assay: HUVEC migration; assay type: cell-based, human; details: H2O2 treated; scratch assay 24 h and Transwell assay 8 h; n = 5
Outline: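 Two formats. Scratch: HUVECs pre-stained with green fluorescent dye and grown to a confluent monolayer. Gap scratched with a pipette tip, then fresh medium with test compound added. Fluorescence images at 0 and 24 h give the percentage of wound area healed. Transwell: 8.0-µm pores, 8 × 10^4 cells in serum-free medium above, 10% FBS medium with test compound below, 8 h. Migrated cells stained with 0.1% crystal violet and counted in five random fields. n = 5.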

HUVECs [14] = assay: Intracellular ROS, NO and RNS probes in HUVECs; assay type: cell-based, human; details: H2O2 treated HUVECs, O38 probe; n = 5
Outline: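 HUVECs (endothelial cell medium, 5% FBS plus growth supplements) were seeded and grown 24 h, then treated 4 h. Cells were stained with BBoxiProbe O38 for NO, imaged by fluorescence microscopy, and mean fluorescence intensity was quantified. Mean ± SEM, n = 5.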

[15] = immunofluorescence, 28 days after MI, n = 4

Compound: OCc1ccc(O)cc1 [4-HBA, 4-hydroxybenzyl alcohol]
- intracellular ROS level (H2O2 treated H9c2 cells [1]): mitigate intracellular ROS in a concentration-dependent manner

Compound: CSTSMLKAC [CTP-PBA-ISN]
- cytoplasmic calcium level (H2O2-treated H9c2 cells; Fluo-4 AM staining): reversed the abnormal elevation of cytoplasmic calcium level
- mitochondrial membrane potential (H2O2-treated H9c2 cells): potently restored the cross-membrane potential of mitochondria
- mitochondrial ROS (H2O2-treated H9c2 cells; MitoSOX staining): most effective in blocking the H2O2-induced overproduction of ROS in mitochondria
- intracellular concentration of peroxynitrite (ONOO-) / RNS (H2O2 treated H9c2 cells [2]): did not increase the intracellular concentration of RNS
- ATP content (H9c2 cells [3]; H9c2 under H2O2, ATP assay kit, n = 3): increased ATP content
- structure of mitochondria (H9c2 cells [3]; H9c2 under H2O2, TEM): preserved the normal structure of mitochondria
- TNF-α and IL-6 protein expression (H9c2 cells [4]; immunoblot): capably reversed such elevation
- intracellular expression of Nrf2, HO-1 and NQO-1 (H9c2 cells [4]; immunoblot): downregulated intracellular expression of Nrf2, HO-1 and NQO-1
- expression of BAX, Caspase3 and Bcl-2 (H9c2 cells [4]; western blotting): most effective in downregulation of apoptosis proteins (BAX, Caspase3) and upregulation of anti-apoptosis protein (Bcl-2)
- free radical clearance, DPPH assay (DPPH assay): dose-dependent manner
- NO concentration in culture medium (cells; cells treated with H2O2, 24 h): significantly increased NO concentration
- NO release in culture medium (cells; cells without H2O2 treatment, 24 h): moderated NO release
- accumulation in other organs ([5]; sham and MI animals, extended time after injections, n = 3): accumulated in the kidneys, livers, and lungs
- viability of H9c2 challenged with H2O2 (H9c2 cells [6]): potent preservation of cell survival
- expression of VEGF and p-eNOS/eNOS ratio (HUVECs [7]): remarkably upregulated
- apoptosis percentage (H9c2 cells [8]): 15.6%
- intracellular level of NO (H2O2 treated H9c2 cells [9]): significantly increased the intracellular level of NO
- bio-viability and apoptosis of HUVECs under oxidative stress (HUVECs [10]): most effective in maintaining bio-viability and inhibiting apoptosis
- diameter of spherical nanoaggregates [11]: 47 ± 4 nm
- ROS clearance, ABTS assay (ABTS assay): dose-dependent manner
- tube formation (pseudopod length, number of junction, degree of branch) (HUVECs [12]): facilitated recovery in pseudopod length, number of junction and degree of branch
- fibrotic area and infarct wall thickness (MI mice; Masson's trichrome, 28 days after MI, n = 4): reduced fibrotic area and increased infarct wall thickness
- ultrastructure of myocardial mitochondria (MI mice; TEM of tissue slices, 3 days after MI): ameliorated myocardial fiber rupture, mitochondrial damage and increased mitochondrial numbers
- apoptosis cardiomyocytes in infarcted myocardial tissue (MI mice; TUNEL staining, 3 days after MI, n = 4): lowest number of apoptosis cardiomyocytes
- cross-sectional area of cardiomyocytes (MI mice; WGA staining, 28 days after MI, n = 5): smaller cross-sectional area of cardiomyocytes
- OS proteins (NRF2, HO-1, NQO-1) and pro-inflammation cytokines (TNF-α, IL-6) in the heart (MI mice; Western blot, 1 day after MI, n = 3): significant decrease
- protein expressions of CS, IDH2 and OGDH in heart tissues (MI mice; immunoblot, 3 days after MI, n = 3): facilitated recovery of these downregulated mitochondria related rate-limiting enzymes
- angiogenesis in the border zone of infarct region (CD31+ capillaries, α-SMA+ arterioles) (MI mice; [15]): greatly promoted
- macrophage phenotype (CD86 / CD206) (MI mice; [15]): established a M2-dominant macroenvironment
- infarct area (MI mice; n = 3): greatly reduced
- migration of HUVECs (HUVECs [13]): migration to the level similar to those of H2O2-untreated control
- intracellular NO delivery (HUVECs [14]): maximizing intracellular NO delivery

Compound: O=[N+]([O-])O[C@@H]1CO[C@H]2[C@@H]1OC[C@@H]2O [ISN, isosorbide mononitrate, reference compound]
- mitochondrial membrane potential (H2O2-treated H9c2 cells): negligible influence on the restoration of mitochondrial membrane potential
- intracellular concentration of peroxynitrite (ONOO-) / RNS (H2O2 treated H9c2 cells [2]): dramatically elevated the intracellular concentration of peroxynitrite
- viability of H9c2 challenged with H2O2 (H9c2 cells [6]): increased the loss of myocytes
- expression of VEGF and p-eNOS/eNOS ratio (HUVECs [7]): nor did it reverse the downregulated expression of angiogenesis-related proteins
- apoptosis percentage (H9c2 cells [8]): 32.2%
- intracellular level of NO (H2O2 treated H9c2 cells [9]): significantly increased the intracellular level of NO
- ROS in heart tissue (MI mice; DHE staining, day 1 after MI, i.v. 200 µg/kg equivalent of ISN, n = 4): little effects on tissue abundance of ROS
- RNS in heart tissue (MI mice; O56 staining, day 1 after MI, i.v. 200 µg/kg equivalent of ISN, n = 4): promoted vast generation of RNS
- angiogenesis in the border zone of infarct region (CD31+ capillaries, α-SMA+ arterioles) (MI mice; [15]): didn’t have any effects of neovascularization
- migration of HUVECs (HUVECs [13]): barely promoted the H2O2-inhibited migration of HUVECs
- intracellular ROS level (H2O2 treated H9c2 cells [1]): did not change the level of ROS inside cells

Compound: CSTSMLKAC [Cy5.5-CTP-PBA-ISN]
- fluorescent signal of infarcted hearts ([5]; MI mice, 2 h after injection via tail veins, ex vivo imaging): bright fluorescent signal

Compound: CSTSMLKAC [CTP-PBA]
- mitochondrial membrane potential (H2O2-treated H9c2 cells): limited effects
- intracellular concentration of peroxynitrite (ONOO-) / RNS (H2O2 treated H9c2 cells [2]): downregulation of RNS inside cells
- viability of H9c2 challenged with H2O2 (H9c2 cells [6]): only partially restored the viability of H9c2
- apoptosis percentage (H9c2 cells [8]): 20.3%
